This is an account of results in the array DNA melting data of Ke et al. (doi:10.1101/2024.01.08.574731).

The nature of data set [1]: folding enthalpy; higher = less favourable; fluorescence melt of hairpins on a sequencing array, two-state fit. The conditions noted are these: sodium 0.088 M. In short, it runs like this: (§1)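 Hairpins were imaged by Cy3 fluorescence on a sequenced MiSeq flow cell with annealed Cy3 and quencher oligos, in 50 mM Na-HEPES pH 8.0, 25 mM NaCl, in 2.5 °C steps up to 60 °C. Bootstrapped two-state fits of normalised signals gave melting temperature and folding enthalpy. Four replicates were combined by inverse variance, and fitted temperatures were raised by 9.35 °C to match UV melts.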

A short description of data set [2]: melting temperature; fluorescence melt of hairpins on a sequencing array, two-state fit, raised by 9.35 °C to match UV melts. The note with it: sodium 0.088 M. The gist of the method: as §1

Turning to GTGGTTGGAAACAGTCAC (((..((....))..))), the folding enthalpy in data set [1] is -19.4 kcal/mol. Besides, the Tm in data set [2] is 31.2 °C.
For GTGGTTGGAAACGACCAC (((((.(....).))))) the same measures were -41 kcal/mol and 54.7 °C.
In the same order, the values of GTGTAACGAAAGTTTCAC (((.(((....))).))) are -22.9 kcal/mol and 44.9 °C.
For the sequence GTGTACGAAAGTAACAC ((((((....))).))), the folding enthalpy in data set [1] is -30 kcal/mol. In addition, in data set [2], the Tm stood at 49.5 °C.
In the same order, the values of GTGTACGAAAGTAACCAC ((((((....)))..))) are -15 kcal/mol and 32 °C.
With GTGTACGAAAGTAAGCAC ((((((....)))..))), in data set [1], the folding enthalpy was -21.3 kcal/mol. In addition, the Tm in data set [2] was 33.4 °C.
With GTGTACGAAAGTAATCAC ((((((....)))..))), the folding enthalpy in data set [1] was -18.3 kcal/mol. Also, in data set [2], the Tm came to 30.2 °C.
With GTGTACGAAAGTATCCAC ((((((....)))..))), the folding enthalpy in data set [1] is -18.3 kcal/mol. In addition, the Tm in data set [2] is 26.4 °C.
Regarding GTGTACGGAAACATACAC (((((.(....).))))), the folding enthalpy in data set [1] was -26 kcal/mol. Also, the Tm in data set [2] is 36.1 °C.
On to GTGTACGGAAACGTATAC ((.((((....)))).)), for which, in data set [1], the folding enthalpy is -29.1 kcal/mol. In data set [2], the Tm was 46.6 °C.
For GTGTACGGAAACGTATGC (..((((....))))..), in data set [1], the folding enthalpy is -26.7 kcal/mol. In data set [2], the Tm came out at 39.5 °C.
For GTGTACGGAAACGTGTAC ((..(((....)))..)) the same measures were -20.4 kcal/mol and 35.2 °C.
In the same order, the values of GTGTAGGGAAACCCACAC ((((.((....)).)))) are -24.5 kcal/mol and 45.8 °C.
For GTGTATCGAAAGATTCAC (((.(((....))).))) the same measures were -36.9 kcal/mol and 44.7 °C.
In the case of GTGTATGGAAACATGCAC (((.(((....))).))), in data set [1], the folding enthalpy was -33.9 kcal/mol. Moreover, the Tm in data set [2] came to 48.9 °C.
For GTGTCACGAAAGTGCAC (((.(((....)))))) the same measures were -26 kcal/mol and 53.5 °C.
For GTGTCACGAAAGTGGCAC (((.(((....))).))) the same measures were -37.1 kcal/mol and 67.3 °C.
In the same order, the values of GTGTCAGAAATGACAC ((((((....)))))) are -35.9 kcal/mol and 56.4 °C.
Turning to GTGTCAGCGAAAGCTCAC (((..(((....)))))), the folding enthalpy in data set [1] is -15.3 kcal/mol. Moreover, the Tm in data set [2] amounted to 39 °C.
For GTGTCCCGAAAGGGCCAC (((.(((....))).))) the same measures were -23.8 kcal/mol and 56.4 °C.
In the same order, the values of GTGTCCGAAAGGACCAC ((((((....))).))) are -10.2 kcal/mol and 48.5 °C.
For GTGTCCGAAAGGAGGCAC ((((((....)))..))) the same measures were -20.6 kcal/mol and 39.5 °C.
As for GTGTCCGAAAGGATACAC ((((((....)))..))), the folding enthalpy in data set [1] was -18.7 kcal/mol. In addition, the Tm in data set [2] was 49 °C.
For GTGTCCGAAAGGATCAC ((((((....))).))) the same measures were -25.2 kcal/mol and 51 °C.
For GTGTCCGGAAACGGACGC (.(((((....))))).), the folding enthalpy in data set [1] was -14.6 kcal/mol. Moreover, the Tm in data set [2] amounted to 62.5 °C.
Consider GTGTCGGAAACGACAC ((((((....)))))), for which the folding enthalpy in data set [1] was -30.9 kcal/mol. The Tm in data set [2] is 69.2 °C.
With GTGTCGGGAAACCGATAC ((.((((....)))).)), the folding enthalpy in data set [1] is -28.6 kcal/mol. Besides, the Tm in data set [2] came out at 52.1 °C.
In the same order, the values of GTGTCGGGAAACCGGCAC (((.(((....))).))) are -45.1 kcal/mol and 60.8 °C.
In the same order, the values of GTGTCGGGAAACTGACAC (((((.(....).))))) are -41.6 kcal/mol and 55 °C.
Take GTGTCTCGAAAGAGCAC (((.(((....)))))): the folding enthalpy in data set [1] was -33.4 kcal/mol. Further, the Tm in data set [2] was found to be 52.2 °C.
For GTGTCTGGAAACAGACAC (((((((....))))))) the same measures were -39.9 kcal/mol and 66.5 °C.
For GTGTCTGGAAACAGGTAC ((..(((....)))..)) the same measures were -11.4 kcal/mol and 30.1 °C.
As for GTGTGACGAAAGTCGCAC (((.(((....))).))), in data set [1], the folding enthalpy was -42.5 kcal/mol. Also, the Tm in data set [2] is 65.9 °C.
In the same order, the values of GTGTGAGGAAACTCACGC (.(((((....))))).) are -35.9 kcal/mol and 53.3 °C.
In the same order, the values of GTGTGAGGAAACTCATAC ((.((((....)))).)) are -36.5 kcal/mol and 44.9 °C.
For GTGTGAGGAAACTCATGC (..((((....))))..) the same measures were -23.5 kcal/mol and 36.8 °C.
For GTGTGAGGAAACTCGCAC (((.(((....))).))), in data set [1], the folding enthalpy was -47 kcal/mol. Moreover, the Tm in data set [2] came out at 54.3 °C.
For GTGTGCGAAAGCAAACAC ((((((....)))..))) the same measures were -24.1 kcal/mol and 51.7 °C.
For GTGTGCGAAAGCAGACAC ((((((....)))..))) the same measures were -19.1 kcal/mol and 53.2 °C.
In the same order, the values of GTGTGCGAAAGCATCAC ((((((....))).))) are -21.9 kcal/mol and 54 °C.
Consider GTGTGCGGAAACGCATGC (..((((....))))..), for which the folding enthalpy in data set [1] was -15.9 kcal/mol. Also, in data set [2], the Tm came out at 49.6 °C.
For GTGTGGGAAACCACAC ((((((....)))))) the same measures were -39.2 kcal/mol and 63.4 °C.
Take GTGTGGGGAAACCCACAC (((((((....))))))): the folding enthalpy in data set [1] is -32.3 kcal/mol. For the same sequence, in data set [2], the Tm is 69 °C.
For GTGTGGGGAAACCCACGC (.(((((....))))).) the same measures were -14.2 kcal/mol and 58.8 °C.
In the case of GTGTGGGGAAACCCATGC (..((((....))))..), the folding enthalpy in data set [1] is -21.5 kcal/mol. Further, the Tm in data set [2] was determined as 43.1 °C.
On to GTGTGGGGAAACCCGCAC (((.(((....))).))), for which the folding enthalpy in data set [1] was -35.3 kcal/mol. Further, in data set [2], the Tm was 59.7 °C.
In the same order, the values of GTGTGTCGAAAGACCCAC (((.(((....))).))) are -29 kcal/mol and 49.4 °C.
For GTGTGTGGAAACACATGC (..((((....))))..) the same measures were -18.8 kcal/mol and 49.6 °C.
For GTGTGTGGAAACATGCAC (((..((....))..))) the same measures were -27.4 kcal/mol and 43.3 °C.
For GTGTGTTCGAAAGAACAC (((..(((....)))))), in data set [1], the folding enthalpy was -15.7 kcal/mol. Further, the Tm in data set [2] was determined as 64.2 °C.
In the same order, the values of GTGTTACCGAAAGGTCAC (((..(((....)))))) are -23.6 kcal/mol and 43.6 °C.
Turning to GTGTTAGGAAACCAACAC (((((.(....).))))), the folding enthalpy in data set [1] was -28.9 kcal/mol. In addition, the Tm in data set [2] was 40 °C.
Consider GTGTTAGGAAACTAACAC (((((((....))))))), for which the folding enthalpy in data set [1] is -42.1 kcal/mol. Moreover, the Tm in data set [2] worked out at 57.8 °C.
Regarding GTGTTCCGAAAGGAGCAC (((.(((....))).))), the folding enthalpy in data set [1] was -41.8 kcal/mol. For the same sequence, in data set [2], the Tm is 59.3 °C.
For GTGTTCGAAAGAAACAC ((((((....))).))) the same measures were -28.1 kcal/mol and 47.1 °C.
Take GTGTTCGAAAGAACGCAC ((((((....)))..))): in data set [1], the folding enthalpy is -12.4 kcal/mol. For the same sequence, in data set [2], the Tm is 48.4 °C.
In the same order, the values of GTGTTCGAAAGAAGCAC ((((((....))).))) are -21.8 kcal/mol and 37.4 °C.
Take GTGTTCGGAAACAAACAC (((((.(....).))))): the folding enthalpy in data set [1] was -29.7 kcal/mol. Besides, the Tm in data set [2] was 37.8 °C.
In the same order, the values of GTGTTGGAAACAACAC ((((((....)))))) are -35 kcal/mol and 56.8 °C.
In the same order, the values of GTGTTGGGAAACTAGCAC (((.(.(....).).))) are -15.6 kcal/mol and 31.8 °C.
As to GTGTTGGGAAACTGACAC ((((..(....)..)))), the folding enthalpy in data set [1] is -27.6 kcal/mol. The Tm in data set [2] is 39.3 °C.
GTGTTTGCGAAAGCACAC (((..(((....)))))): the folding enthalpy in data set [1] was -20.2 kcal/mol. Further, the Tm in data set [2] was determined as 45.9 °C.
For GTGTTTGGAAACAAACAC (((((((....))))))) the same measures were -47.9 kcal/mol and 59.6 °C.
Take GTTAAACGAAAGTTGAAC (((.(((....))).))): the folding enthalpy in data set [1] was -26 kcal/mol. In data set [2], the Tm worked out at 41.7 °C.
In the same order, the values of GTTAACCCGAAAGGGAAC (((..(((....)))))) are -12.2 kcal/mol and 25.9 °C.
In the same order, the values of GTTAACCGAAAGGTGAAC (((.(((....))).))) are -27.7 kcal/mol and 48.9 °C.
As to GTTAACGAAAGTTATAAC ((((((....)))..))), in data set [1], the folding enthalpy was -13.3 kcal/mol. Moreover, in data set [2], the Tm turned out to be 26.4 °C.
For GTTAACGAAAGTTGAAAC ((((((....)))..))) the same measures were -11.1 kcal/mol and 24.9 °C.
On to GTTAACGGAAACGTTAAC (((((((....))))))), for which the folding enthalpy in data set [1] was -42.3 kcal/mol. For the same sequence, the Tm in data set [2] was found to be 56.9 °C.
Take GTTAAGCCGAAAGGCAAC (((..(((....)))))): in data set [1], the folding enthalpy is -10.5 kcal/mol. Besides, the Tm in data set [2] turned out to be 32.9 °C.
For GTTAAGCGAAAGCTAAAC (((.(((....))).))) the same measures were -19.9 kcal/mol and 41.5 °C.
Consider GTTAAGGGAAACCCTAAC ((((.((....)).)))), for which the folding enthalpy in data set [1] is -14.2 kcal/mol. Also, the Tm in data set [2] was determined as 30.3 °C.
For the sequence GTTAATGGAAACATTGAC ((.((((....)))).)), the folding enthalpy in data set [1] was -26.1 kcal/mol. The Tm in data set [2] worked out at 37.3 °C.
